Reference: ChEMBL document CHEMBL5154854, “Identification of a Vitamin-D Receptor Antagonist, MeTC7, which Inhibits the Growth of Xenograft and Transgenic Tumors In Vivo” (J Med Chem, 2022)
Calls of active or inactive are those of the source. No cut-off for these calls is given here.

Legend:
BE(2)-C [1] = test: Cytotoxicity against human BE2C cells assessed as reduction in cell viability incubated for 48 hrs by MTS assay; assay type: functional, cell-based; settings: dose 0.1-10 µM, DDE = dose-dependent effect
Summary of the method: (§1)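 Neuroblastoma lines seeded 5,000 cells/well, attached overnight, treated 48 h in complete medium (DMSO ≤0.2%); MTS reagent 1:10 in fresh RPMI 2–4 h, absorbance 490 nm.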

Kelly = test: Cytotoxicity against human Kelly cells assessed as reduction in cell viability incubated for 48 hrs by MTS assay; assay type: functional, cell-based; settings: dose 0.1-10 µM, DDE = dose-dependent effect; summary of the method: as §1
SH-SY5Y [2] = test: Cytotoxicity against human SH-SY5Y cells assessed as reduction in cell viability incubated for 48 hrs by MTS assay; assay type: functional, cell-based; settings: dose 0.1-10 µM, DDE = dose-dependent effect; summary of the method: as §1
[3] = Downregulation of VDR expression in human BE2C cells at 1 uM incubated for 24 hrs by western blot analysis relative to control; assay type: functional, BE(2)-C
Summary of the method: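 BE(2)-C neuroblastoma cells were treated for 24 h and immunoblotted for VDR, with β-actin or α-tubulin as loading control. Band intensities are reported as normalized densitometry.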

[4] = target: T1, Vitamin D3 receptor (Homo sapiens) (UniProt P11473); test: Antagonist activity at VDR in human BE2C cells assessed as reduction in MYCN expression at 1 uM incubated for 24 hrs by western blot analysis relative to control; assay type: cell-based; settings: filed as antagonist
T1 sequence (whole entry): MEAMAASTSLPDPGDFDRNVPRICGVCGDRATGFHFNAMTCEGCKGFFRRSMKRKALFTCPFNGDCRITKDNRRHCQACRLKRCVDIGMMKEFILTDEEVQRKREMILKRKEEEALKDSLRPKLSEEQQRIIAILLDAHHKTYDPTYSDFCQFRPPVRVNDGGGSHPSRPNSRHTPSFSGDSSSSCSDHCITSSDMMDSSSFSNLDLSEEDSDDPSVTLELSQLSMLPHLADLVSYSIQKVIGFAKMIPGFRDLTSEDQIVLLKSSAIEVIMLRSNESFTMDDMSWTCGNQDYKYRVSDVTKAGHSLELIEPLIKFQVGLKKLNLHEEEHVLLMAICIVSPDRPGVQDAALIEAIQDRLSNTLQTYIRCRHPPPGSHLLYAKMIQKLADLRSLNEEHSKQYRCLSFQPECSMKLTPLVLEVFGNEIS
Summary of the method: (§2)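 BE(2)-C cells given 1 μM for 24 h; immunoblot with β-actin or α-tubulin loading control; normalized densitometry.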

[5] = target: T1, Vitamin D3 receptor (Homo sapiens); test: Antagonist activity at VDR in human BE2C cells assessed as reduction in cyclin-D expression at 1 uM incubated for 24 hrs by western blot analysis relative to control; assay type: cell-based; settings: filed as antagonist; summary of the method: as §2
SH-SY5Y [6] = test: Anti-tumor activity against human SH-SY5Y cells xenografted in NSG mouse assessed as reduction in tumor volume at 10 mg/kg, ip measured for 5 to 10 days; assay type: functional, organism-based; settings: time 5-10 day
Summary of the method: (§3)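 NSG mice, 6–8 weeks, injected subcutaneously in right flank with ES2 (250,000) or SH-SY5Y/BE(2)C (1 million) cells in cold matrigel/serum-free RPMI 1:1. Once palpable, 10 mg/kg IP M–F vs vehicle; volume (length × width2)[…]; BE(2)C and ES2 monitored alternate days; endpoint 2000 mm3; % change in volume, t-test.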

BE(2)-C [7] = test: Anti-tumor activity against human BE2C cells xenografted in NSG mouse assessed as reduction in tumor volume at 10 mg/kg, ip measured for 5 to 8 days; assay type: functional, organism-based; settings: time 5-8 day; summary of the method: as §3
Tumor cell line [8] = test: Cytotoxicity against tumor cells in TH-MYCN +/+ transgenic neuroblastoma 129x1/SvJ.Tg (TH-MYCN)41Waw/Nci mouse model assessed as reduction in cell viability at 0.1 to 10 uM measured after 3 days by MTS assay; assay type: functional, cell-based; settings: dose 0.1-10 µM, time 3.0 day
Summary of the method: (§4)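 Tumor cells mechanically dissociated from tumors of three homozygous TH-MYCN mice, grown as spheres in RPMI1640 with 20% FBS, 2-mercaptoethanol, pyruvate and NEAA; treated 3 days; viability by MTS; spheres imaged by light microscopy.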

Tumor cell line [9] = test: Cytotoxicity against tumor cells in TH-MYCN +/+ transgenic neuroblastoma 129x1/SvJ.Tg (TH-MYCN)41Waw/Nci mouse model assessed as reduction in viability of tumor spheres measured after 3 days by light microscopy; assay type: functional, cell-based; settings: dose 1-4 µM, time 3.0 day, DDE = dose-dependent effect; summary of the method: as §4
Mus musculus [10] = test: Anti-tumor activity against TH-MYCN +/+ transgenic neuroblastoma 129x1/SvJ.Tg (TH-MYCN)41Waw/Nci mouse model assessed as reduction in tumor growth at 10 mg/kg, ip measured upto 7 days by ultrasound imaging analysis; assay type: functional, organism-based; settings: time <= 7.0 day
Summary of the method: (§5)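 Homozygous TH-MYCN+/+ mice (129×1/SvJ background, genotyped) with spontaneous neuroblastoma dosed IP, vehicle n = 7, 10 mg/kg n = 8, six treatments; a 100 mg/kg group got three. Tumor burden by abdominal ultrasound under 1–3% isoflurane; tumors excised and weighed at end; groups compared by t-test.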

Mus musculus [11] = test: Anti-tumor activity against tumor cells in TH-MYCN +/+ neuroblastoma 129x1/SvJ.Tg (TH-MYCN)41Waw/Nci mouse model assessed as reduction in tumor volume administered intraperitoneally measured on day 7 by ultrasound imaging analysis; assay type: functional, organism-based; settings: route ip, time 7.0 day, DDE = dose-dependent effect; summary of the method: as §5
Mus musculus [12] = test: Anti-tumor activity against tumor cells in TH-MYCN +/+ neuroblastoma 129x1/SvJ.Tg (TH-MYCN)41Waw/Nci mouse model assessed as reduction in tumor weight at 10 mg/kg, ip measured on day 7 by ultrasound imaging analysis; assay type: functional, organism-based; settings: time 7.0 day; summary of the method: as §5
[13] = Toxicity in TH-MYCN +/+ transgenic neuroblastoma 129x1/SvJ.Tg (TH-MYCN)41Waw/Nci mouse model assessed as effect on CD45+ cells population at 10 mg/kg, ip qd by flow cytometry; assay type: organism-based; settings: in vivo
Summary of the method: (§6)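 Immune cells isolated from TH-MYCN tumor-bearing mice treated with vehicle or compound; CD45+, CD4+, CD8+, macrophage, patrolling monocyte/DC and CD11b+ populations quantified by flow cytometry with characterized markers.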

[14] = Toxicity in TH-MYCN +/+ transgenic neuroblastoma 129x1/SvJ.Tg (TH-MYCN)41Waw/Nci mouse model assessed as effect on CD4+ cells population at 10 mg/kg, ip qd by flow cytometry; assay type: organism-based; settings: in vivo; summary of the method: as §6
[15] = Toxicity in TH-MYCN +/+ transgenic neuroblastoma 129x1/SvJ.Tg (TH-MYCN)41Waw/Nci mouse model assessed as effect on CD8+ cells population at 10 mg/kg, ip qd by flow cytometry; assay type: organism-based; settings: in vivo; summary of the method: as §6
[16] = Toxicity in TH-MYCN +/+ transgenic neuroblastoma 129x1/SvJ.Tg (TH-MYCN)41Waw/Nci mouse model assessed as effect on macrophage population at 10 mg/kg, ip qd by flow cytometry; assay type: organism-based; settings: in vivo; summary of the method: as §6
[17] = Toxicity in TH-MYCN +/+ transgenic neuroblastoma 129x1/SvJ.Tg (TH-MYCN)41Waw/Nci mouse model assessed as effect on patrolling monocytes/DC+ cells population at 10 mg/kg, ip qd by flow cytometry; assay type: organism-based; settings: in vivo; summary of the method: as §6
[18] = Toxicity in TH-MYCN +/+ transgenic neuroblastoma 129x1/SvJ.Tg (TH-MYCN)41Waw/Nci mouse model assessed as effect on CD11b+ cells population at 10 mg/kg, ip qd by flow cytometry; assay type: organism-based; settings: in vivo; summary of the method: as §6
[19] = Anti-tumor activity against human SK-OV-3 cells xenografted in nude mouse assessed as animal survival at 10 mg/kg, ip measured upto 36 days; settings: SK-OV-3, 864 h
SK-OV-3 = test: Anti-tumor activity against human SK-OV-3 cells xenografted in nude mouse assessed as reduction in tumor growth at 10 mg/kg, ip measured for 1 to 39 days; settings: time 1-39 day

With `CC(C)CCC[C@@H](C)[C@H]1CC[C@@H]2[C@]1(C)CCC1[C@]23C=C[C@]2(C[C@@H](OC(=O)CBr)CC[C@]12C)n1c(=O)n(C)c(=O)n13` (stereo partly specified) the Activity (BE(2)-C [1]) was “Dde”, the Activity (Kelly) was “Dde” and the Activity (SH-SY5Y [2]) was “Dde”. For the same compound, the “fold change (FC)” value [3] was 0.83, the fold change (FC) [4] was 0.68 and the fold change (FC) [5] was 0.8. The Activity (SH-SY5Y [6]) was “Active”, the Activity (BE(2)-C [7]) was “Active” and the Activity (Tumor cell line [8]) was “Active”. For the same compound, the Activity (Tumor cell line [9]) was “Dde”, the Activity (Mus musculus [10]) was “Active” and the Activity (Mus musculus [11]) was “Dde”. The Activity (Mus musculus [12]) was “Active”, the Activity [13] was “Non-Toxic” and the Activity [14] was “Non-Toxic”. For the same compound, the Activity [15] was “Non-Toxic”, the Activity [16] was “Non-Toxic” and the Activity [17] was “Non-Toxic”. For the same compound, the Activity [18] was “Non-Toxic”, the survival at 10 mg/kg [19] was 100% and the Activity (SK-OV-3) was “Active”.
